Experimental data collected from several papers.
Target: Protein kinase C iota type (PRKCI, Homo sapiens, UniProt P41743)
Residues used in one study (P41743 1-596): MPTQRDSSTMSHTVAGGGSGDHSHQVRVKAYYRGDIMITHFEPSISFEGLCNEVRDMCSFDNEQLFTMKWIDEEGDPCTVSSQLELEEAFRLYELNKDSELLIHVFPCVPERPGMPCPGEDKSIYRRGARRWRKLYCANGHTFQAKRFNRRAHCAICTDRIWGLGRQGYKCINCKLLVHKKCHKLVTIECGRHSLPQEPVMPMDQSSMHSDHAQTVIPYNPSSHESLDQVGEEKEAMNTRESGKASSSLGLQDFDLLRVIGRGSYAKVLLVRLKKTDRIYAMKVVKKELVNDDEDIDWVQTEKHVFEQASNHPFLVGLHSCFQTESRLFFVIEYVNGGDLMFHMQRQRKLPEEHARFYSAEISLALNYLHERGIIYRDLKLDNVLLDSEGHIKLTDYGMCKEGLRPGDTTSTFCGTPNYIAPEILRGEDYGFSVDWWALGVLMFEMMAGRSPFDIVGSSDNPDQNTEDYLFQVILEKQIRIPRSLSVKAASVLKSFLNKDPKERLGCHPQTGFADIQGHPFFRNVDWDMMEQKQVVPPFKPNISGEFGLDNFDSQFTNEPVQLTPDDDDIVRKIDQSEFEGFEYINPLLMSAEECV

| SMILES | observed | action | method | tested at | endpoint | result |
| --- | --- | --- | --- | --- | --- | --- |
| Cn1cc(-c2cc(F)cc(N3CCn4c(cc5c4CCCC5)C3=O)c2CO)cc(Nc2ccc(N3CCN(C4COC4)CC3)cn2)c1=O | enzyme activity | inhibitor |  | 0.1 µM | inhibition | -3% |
| O=c1[nH]c2ccccc2n1C1CCN(Cc2ccc(-c3[nH]c4cc5ncnc5cc4nc3-c3ccccc3)cc2)CC1 | cell-free assay |  |  | 0.5 µM | remaining signal | 97% |
| Cn1cncc1[C@](O)(COc1ccc(C#N)cc1-c1ccc(OC(F)(F)F)cc1)c1ccc(C#N)cc1 | cell-free assay |  | competition with immobilised ligand | 1 µM | remaining binding | 100% |
| COc1cc(Nc2ncc(F)c(Nc3ccc4c(n3)NC(=O)C(C)(C)O4)n2)cc(OC)c1OC | binding |  |  | 10 µM | inhibition | 35% |
| Cn1cc(-c2cccc(N3CCc4c(sc5c4CC(C)(C)C5)C3=O)c2CO)cc(Nc2ccncn2)c1=O | enzyme activity | inhibitor |  | 1 µM | inhibition | 6% |
| COCc1c(-c2cc3cc(C)cc(OC)c3s2)c2c(N)ncnn2c1CN1CCNC(=O)C1 | cell-free assay |  | competition with immobilised ligand | 1 µM | inhibition | 80% |
| CC(C)(C)c1cc(C=C(C#N)C#N)cc(Br)c1O | enzyme activity | inhibitor |  | 0.5 µM | remaining activity | 100% |
| COc1ncccc1-c1cnn2ccc(N3CCN(C(=O)OC(C)C)CC3)nc12 | binding |  | competition with immobilised ligand | 1 µM | remaining binding | 90% |
